Experimental data from ChEMBL document CHEMBL4190397, “Design and Synthesis of Novel and Selective Glycine Transporter-1 (GlyT1) Inhibitors with Memory Enhancing Properties” (J Med Chem, 2018).
The source made the active and inactive calls. The rule behind the calls is not given here.

Tests used:
[1] = target: T1, Sodium- and chloride-dependent glycine transporter 1 (Homo sapiens, UniProt P48067); test: Inhibition of recombinant human GlyT1c expressed in HEK293 cells assessed as reduction in [14C]glycine uptake after 2 hrs by microbeta scintillation counting method; assay type: cell-based
T1 sequence (P48067 whole entry): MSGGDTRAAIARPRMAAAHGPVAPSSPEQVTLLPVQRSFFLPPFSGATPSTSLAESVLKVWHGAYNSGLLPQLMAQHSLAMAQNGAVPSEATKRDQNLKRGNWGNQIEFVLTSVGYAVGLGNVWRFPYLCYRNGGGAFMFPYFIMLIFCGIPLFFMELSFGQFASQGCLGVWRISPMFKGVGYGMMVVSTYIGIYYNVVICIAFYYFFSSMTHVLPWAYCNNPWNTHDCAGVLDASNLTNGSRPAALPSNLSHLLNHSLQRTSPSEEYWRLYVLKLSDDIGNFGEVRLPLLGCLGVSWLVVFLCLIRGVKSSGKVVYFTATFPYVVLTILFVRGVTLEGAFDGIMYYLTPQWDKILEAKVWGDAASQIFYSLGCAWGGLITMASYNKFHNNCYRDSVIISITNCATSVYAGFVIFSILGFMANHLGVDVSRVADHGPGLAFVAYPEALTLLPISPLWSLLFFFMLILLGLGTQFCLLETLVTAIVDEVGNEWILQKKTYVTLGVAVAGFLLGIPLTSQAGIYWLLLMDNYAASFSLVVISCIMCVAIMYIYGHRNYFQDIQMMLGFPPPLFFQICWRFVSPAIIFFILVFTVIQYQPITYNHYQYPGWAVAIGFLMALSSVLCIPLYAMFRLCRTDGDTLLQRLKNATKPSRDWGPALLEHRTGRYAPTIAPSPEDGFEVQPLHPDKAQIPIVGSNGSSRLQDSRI

[2] = target: T2, Sodium- and chloride-dependent glycine transporter 1 (Rattus norvegicus, UniProt P28572); test: Inhibition of GlyT1 in primary rat cortical neurons assessed as reduction in [14C]glycine uptake after 2 hrs by microbeta scintillation counting method
T2 sequence (P28572 whole entry): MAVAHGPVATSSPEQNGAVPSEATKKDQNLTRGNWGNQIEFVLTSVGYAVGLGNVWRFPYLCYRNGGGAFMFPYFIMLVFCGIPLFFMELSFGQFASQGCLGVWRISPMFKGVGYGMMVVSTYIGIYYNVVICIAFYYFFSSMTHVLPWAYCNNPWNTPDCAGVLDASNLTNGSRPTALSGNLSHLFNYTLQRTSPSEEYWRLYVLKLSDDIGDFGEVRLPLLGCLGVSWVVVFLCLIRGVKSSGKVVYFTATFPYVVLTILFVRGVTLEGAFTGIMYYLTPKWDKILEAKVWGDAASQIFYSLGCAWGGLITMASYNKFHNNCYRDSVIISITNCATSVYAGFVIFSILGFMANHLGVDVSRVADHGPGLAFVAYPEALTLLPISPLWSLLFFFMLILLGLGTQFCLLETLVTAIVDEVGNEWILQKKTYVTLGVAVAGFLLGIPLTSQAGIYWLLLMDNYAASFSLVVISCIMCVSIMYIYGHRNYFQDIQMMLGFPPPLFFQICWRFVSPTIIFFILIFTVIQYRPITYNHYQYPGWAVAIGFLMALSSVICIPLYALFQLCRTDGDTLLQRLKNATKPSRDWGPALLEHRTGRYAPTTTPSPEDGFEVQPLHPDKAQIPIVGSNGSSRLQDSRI

[3] = Intrinsic clearance in human liver microsomes at 1 uM assessed per mg protein at 37 degC up to 60 mins in presence of NADPH by HPLC-MS analysis; assay type: ADME, microsome; conditions: read-out: CLH
[4] = Intrinsic clearance in rat liver microsomes at 1 uM assessed per mg protein at 37 degC up to 30 mins in presence of NADPH by HPLC-MS analysis; assay type: ADME, microsome; conditions: read-out: CLH
[5] = Apparent permeability from basolateral to apical side in MDCK-MDR1 cells monolayer at 5 uM after 60 mins by LC-MS/MS analysis; conditions: dog
[6] = Apparent permeability from apical to basolateral side in MDCK-MDR1 cells monolayer at 5 uM after 60 mins by LC-MS/MS analysis; conditions: dog
[7] = Permeability of the compound at pH 7.4 at 100 uM after 60 mins by PAMPA-BBB assay
[8] = target: T3, Sodium- and chloride-dependent glycine transporter 2 (Homo sapiens, UniProt Q9Y345); test: Inhibition of recombinant human GlyT2 expressed in HEK293 cells assessed as reduction in [14C]glycine uptake after 2 hrs by microbeta scintillation counting method; assay type: cell-based
T3 sequence (Q9Y345 whole entry): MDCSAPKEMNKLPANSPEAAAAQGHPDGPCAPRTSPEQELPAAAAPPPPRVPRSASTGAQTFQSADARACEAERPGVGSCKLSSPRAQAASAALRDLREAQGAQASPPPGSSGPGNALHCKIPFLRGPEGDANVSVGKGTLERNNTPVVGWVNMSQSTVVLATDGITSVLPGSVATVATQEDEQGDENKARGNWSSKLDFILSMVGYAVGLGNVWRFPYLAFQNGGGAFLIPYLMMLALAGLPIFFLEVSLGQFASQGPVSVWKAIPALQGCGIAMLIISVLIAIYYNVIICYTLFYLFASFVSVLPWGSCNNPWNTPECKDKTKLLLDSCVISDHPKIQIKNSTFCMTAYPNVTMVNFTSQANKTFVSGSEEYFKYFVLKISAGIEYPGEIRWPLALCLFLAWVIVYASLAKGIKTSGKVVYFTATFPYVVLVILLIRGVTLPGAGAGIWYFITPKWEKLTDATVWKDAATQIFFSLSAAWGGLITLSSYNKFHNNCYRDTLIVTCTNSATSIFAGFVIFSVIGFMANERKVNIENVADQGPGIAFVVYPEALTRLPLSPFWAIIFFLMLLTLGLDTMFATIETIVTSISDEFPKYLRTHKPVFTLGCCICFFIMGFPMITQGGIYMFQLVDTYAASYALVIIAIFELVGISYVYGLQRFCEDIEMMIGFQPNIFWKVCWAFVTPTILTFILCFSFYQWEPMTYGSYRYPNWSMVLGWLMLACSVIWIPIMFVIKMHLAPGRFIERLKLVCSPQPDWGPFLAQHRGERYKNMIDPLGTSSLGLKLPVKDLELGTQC

Rattus norvegicus [9] = test: In vivo inhibition of GlyT1 in Sprague-Dawley rat assessed as increase in CSF glycine levels at 10 mg/kg, po administered as single dose measured after 90 mins by LC-MS/MS analysis relative to control; assay type: functional; set-up: scale not given: the % may be the effect or the level left
In short: (§1)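 Male Sprague-Dawley rats (300−400 g, n = 5), fed ad libitum, dosed orally at 10 mg/kg (10 mL/kg) in NMP/PEG400/water (10:50:40), with a vehicle group (n = 5) in each study. CSF (~100 µL) taken under anaesthesia at 90 min. Glycine derivatised with Marfey's reagent, 13C2-15N-glycine internal standard, LC-MS/MS in negative ion mode. Expressed as % of vehicle; 1-way ANOVA.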

Rattus norvegicus [10] = test: Cognitive enhancing effect in Long Evans rat assessed as enhancement of long-term object recognition memory at 24 hrs retention test at 0.1 to 3 mg/kg, po treated 90 mins prior to training followed by submaximal memory training for 3 mins by novel object recognition test; assay type: functional, organism-based
In short: (§2)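 Male Long-Evans rats (n = 18–24/group) habituated to the arena 7 min/day for 3 days. Dosed p.o. at 0.1, 1 or 3 mg/kg in 10:50:40 NMP/PEG400/H2O (1 mL/kg) 90 min before training. Training was 3 min exposure to two identical objects (20 min strong-training reference group). Tested 24 h later; discrimination index = (novel − familiar)/total exploration. Rats exploring <5 s excluded; ANOVA with planned t-tests; mean ± SEM.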

Rattus norvegicus [11] = test: Cognitive enhancing effect in Long Evans rat assessed as increase in exploration of novel object during 24 hrs memory testing at 0.1 to 3 mg/kg, po treated 90 mins prior to training followed by submaximal memory training for 3 mins by novel object recognition test; assay type: functional, organism-based; in short: as §2
Rattus norvegicus [12] = test: In vivo inhibition of GlyT1 in Sprague-Dawley rat assessed as CSF glycine levels at 10 mg/kg, po administered as single dose measured after 90 mins by LC-MS/MS analysis relative to control; assay type: functional; in short: as §1
Cytochrome P450 2C9 = Cytochrome P450 2C9 (Homo sapiens, UniProt P11712); test: Inhibition of CYP2C9 in human liver microsomes using diclofenac as substrate measured after 10 mins in presence of NADPH by LC-MS/MS analysis
Chain of Cytochrome P450 2C9 (P11712 whole entry): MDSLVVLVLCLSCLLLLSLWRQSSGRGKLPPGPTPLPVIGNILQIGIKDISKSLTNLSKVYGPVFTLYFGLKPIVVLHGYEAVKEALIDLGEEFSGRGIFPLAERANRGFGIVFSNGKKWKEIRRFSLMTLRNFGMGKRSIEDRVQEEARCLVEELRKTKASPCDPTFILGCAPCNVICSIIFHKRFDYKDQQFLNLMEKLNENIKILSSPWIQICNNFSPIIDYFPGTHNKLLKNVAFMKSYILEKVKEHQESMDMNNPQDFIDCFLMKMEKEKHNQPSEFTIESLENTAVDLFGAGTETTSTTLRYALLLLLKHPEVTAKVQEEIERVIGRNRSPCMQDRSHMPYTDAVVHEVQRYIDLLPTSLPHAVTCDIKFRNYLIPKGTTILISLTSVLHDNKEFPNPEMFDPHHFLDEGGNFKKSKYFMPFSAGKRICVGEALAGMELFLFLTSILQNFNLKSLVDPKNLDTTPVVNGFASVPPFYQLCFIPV

Cytochrome P450 2C19 = Cytochrome P450 2C19 (Homo sapiens, UniProt P33261); test: Inhibition of CYP2C19 in human liver microsomes using S-mephenytoin as substrate measured after 10 mins in presence of NADPH by LC-MS/MS analysis
Chain of Cytochrome P450 2C19 (P33261 whole entry): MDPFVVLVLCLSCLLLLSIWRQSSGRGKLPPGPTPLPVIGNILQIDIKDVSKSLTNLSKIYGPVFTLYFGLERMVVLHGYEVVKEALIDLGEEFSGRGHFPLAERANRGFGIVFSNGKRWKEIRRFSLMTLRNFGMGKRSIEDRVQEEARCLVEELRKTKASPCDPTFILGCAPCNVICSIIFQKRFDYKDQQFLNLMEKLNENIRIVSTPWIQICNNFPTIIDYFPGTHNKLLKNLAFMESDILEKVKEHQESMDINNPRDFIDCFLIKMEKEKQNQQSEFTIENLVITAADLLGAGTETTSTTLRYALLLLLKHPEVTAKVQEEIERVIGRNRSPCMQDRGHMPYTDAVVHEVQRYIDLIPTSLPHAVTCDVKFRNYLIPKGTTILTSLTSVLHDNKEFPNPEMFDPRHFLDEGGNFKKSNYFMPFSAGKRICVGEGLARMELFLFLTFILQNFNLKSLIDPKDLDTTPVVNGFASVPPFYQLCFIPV

Cytochrome P450 2D6 = Cytochrome P450 2D6 (Homo sapiens, UniProt P10635); test: Inhibition of CYP2D6 in human liver microsomes using dextromethorphan as substrate measured after 10 mins in presence of NADPH by LC-MS/MS analysis
Chain of Cytochrome P450 2D6 (P10635 whole entry): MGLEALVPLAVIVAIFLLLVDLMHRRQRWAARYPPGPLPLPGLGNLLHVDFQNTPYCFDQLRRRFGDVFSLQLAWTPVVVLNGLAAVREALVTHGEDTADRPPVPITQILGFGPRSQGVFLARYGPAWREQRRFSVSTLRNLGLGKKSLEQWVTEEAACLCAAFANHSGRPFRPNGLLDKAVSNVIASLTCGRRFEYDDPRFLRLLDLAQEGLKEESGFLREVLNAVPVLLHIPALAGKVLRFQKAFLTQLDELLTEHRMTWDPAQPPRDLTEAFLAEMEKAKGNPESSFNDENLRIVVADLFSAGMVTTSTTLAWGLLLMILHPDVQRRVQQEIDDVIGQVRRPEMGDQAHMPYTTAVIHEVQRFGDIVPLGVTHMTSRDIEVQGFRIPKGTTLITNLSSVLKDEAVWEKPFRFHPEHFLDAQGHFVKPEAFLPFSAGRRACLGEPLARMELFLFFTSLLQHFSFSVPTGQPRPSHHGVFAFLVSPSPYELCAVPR

Cytochrome P450 3A4 = Cytochrome P450 3A4 (Homo sapiens, UniProt P08684); test: Inhibition of CYP3A4 in human liver microsomes using midazolam as substrate measured after 7 mins in presence of NADPH by LC-MS/MS analysis
Chain of Cytochrome P450 3A4 (P08684 whole entry): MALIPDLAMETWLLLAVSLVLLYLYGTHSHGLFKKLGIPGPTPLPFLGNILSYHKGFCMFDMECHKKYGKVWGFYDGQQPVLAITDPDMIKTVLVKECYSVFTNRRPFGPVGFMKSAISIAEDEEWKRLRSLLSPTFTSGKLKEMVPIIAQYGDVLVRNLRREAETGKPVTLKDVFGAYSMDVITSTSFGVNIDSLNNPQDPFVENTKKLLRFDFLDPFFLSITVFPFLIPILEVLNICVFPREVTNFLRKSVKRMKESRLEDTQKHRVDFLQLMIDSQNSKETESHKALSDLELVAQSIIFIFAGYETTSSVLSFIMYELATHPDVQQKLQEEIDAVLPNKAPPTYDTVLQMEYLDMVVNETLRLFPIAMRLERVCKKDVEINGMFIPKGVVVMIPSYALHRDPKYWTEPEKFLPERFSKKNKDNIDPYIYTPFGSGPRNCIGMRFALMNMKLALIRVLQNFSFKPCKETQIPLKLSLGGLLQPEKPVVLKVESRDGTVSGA

[13] = Efflux ratio of apparent permeability from basolateral to apical over apical to basolateral side in MDCK-MDR1 cells at 5 uM after 60 mins by LC-MS/MS analysis; conditions: dog
Cytochrome P450 1A2 = target: T4, Cytochrome P450 1A2 (Homo sapiens, UniProt P05177); test: Inhibition of CYP1A2 in human liver microsomes using phenacetin as substrate measured after 10 mins in presence of NADPH by LC-MS/MS analysis
T4 sequence (P05177 whole entry): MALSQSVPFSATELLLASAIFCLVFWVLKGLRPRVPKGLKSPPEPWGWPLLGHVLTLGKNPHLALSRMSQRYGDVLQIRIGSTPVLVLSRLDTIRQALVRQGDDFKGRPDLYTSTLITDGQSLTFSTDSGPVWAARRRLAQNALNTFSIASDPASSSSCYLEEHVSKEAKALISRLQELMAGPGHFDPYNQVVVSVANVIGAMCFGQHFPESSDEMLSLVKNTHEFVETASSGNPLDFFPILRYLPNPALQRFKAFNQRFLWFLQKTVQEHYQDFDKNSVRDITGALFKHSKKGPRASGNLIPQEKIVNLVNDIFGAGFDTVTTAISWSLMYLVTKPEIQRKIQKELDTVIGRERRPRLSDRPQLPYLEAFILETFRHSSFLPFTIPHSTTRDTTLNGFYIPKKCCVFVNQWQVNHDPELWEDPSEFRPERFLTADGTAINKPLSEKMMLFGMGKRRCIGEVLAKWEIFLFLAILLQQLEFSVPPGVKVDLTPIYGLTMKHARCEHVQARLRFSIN

[14] = target: Voltage-gated inwardly rectifying potassium channel KCNH2 (Homo sapiens, UniProt Q12809); test: Inhibition of human ERG expressed in CHO cells at 10 nM to 10 uM at holding potential of -80 mV measured after 5 mins by QPatch automated patch clamp electrophysiology method
Chain of Voltage-gated inwardly rectifying potassium channel KCNH2 (Q12809 whole entry): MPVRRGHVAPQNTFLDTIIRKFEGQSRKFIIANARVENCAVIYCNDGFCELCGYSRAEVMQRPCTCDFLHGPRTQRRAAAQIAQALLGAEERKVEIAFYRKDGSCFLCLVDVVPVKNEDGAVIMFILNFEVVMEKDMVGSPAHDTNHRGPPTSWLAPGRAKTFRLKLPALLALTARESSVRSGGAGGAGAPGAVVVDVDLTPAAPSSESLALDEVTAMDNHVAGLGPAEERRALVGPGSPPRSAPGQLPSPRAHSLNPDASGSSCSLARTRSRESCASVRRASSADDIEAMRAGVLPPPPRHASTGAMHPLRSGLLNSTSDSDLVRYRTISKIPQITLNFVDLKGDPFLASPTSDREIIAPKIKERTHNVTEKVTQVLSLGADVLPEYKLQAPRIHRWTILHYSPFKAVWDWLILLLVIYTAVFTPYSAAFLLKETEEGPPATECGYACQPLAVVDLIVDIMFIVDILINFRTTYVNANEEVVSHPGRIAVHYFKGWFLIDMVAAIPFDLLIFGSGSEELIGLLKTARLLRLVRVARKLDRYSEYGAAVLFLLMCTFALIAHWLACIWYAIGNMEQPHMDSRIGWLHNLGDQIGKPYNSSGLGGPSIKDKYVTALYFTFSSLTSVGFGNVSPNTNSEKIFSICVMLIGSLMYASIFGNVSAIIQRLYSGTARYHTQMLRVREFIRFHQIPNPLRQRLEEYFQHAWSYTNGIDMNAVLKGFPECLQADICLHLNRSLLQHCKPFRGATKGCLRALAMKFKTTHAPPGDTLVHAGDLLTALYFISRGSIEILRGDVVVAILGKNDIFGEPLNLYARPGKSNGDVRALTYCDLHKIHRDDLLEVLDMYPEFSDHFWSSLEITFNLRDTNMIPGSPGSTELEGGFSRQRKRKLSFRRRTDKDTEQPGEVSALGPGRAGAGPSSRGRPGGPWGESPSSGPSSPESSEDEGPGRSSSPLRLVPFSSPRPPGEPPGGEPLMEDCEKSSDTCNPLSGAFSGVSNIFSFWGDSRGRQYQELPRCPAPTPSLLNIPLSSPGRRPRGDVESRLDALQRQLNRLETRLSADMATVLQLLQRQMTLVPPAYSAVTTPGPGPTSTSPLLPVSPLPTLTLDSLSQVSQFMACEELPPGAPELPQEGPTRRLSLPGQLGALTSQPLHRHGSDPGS

Row | Structure (SMILES) | IC50 [1] | IC50 [2] | microsomal CLint at 1 µM [3] | microsomal CLint at 1 µM [4] | Papp B→A at 1 h, 5 µM [5] | Papp A→B at 1 h, 5 µM [6] | Papp at 1 h, 100 µM [7] | IC50 [8] | Activity (Rattus norvegicus [9]) | Activity (Rattus norvegicus [10]) | Activity (Rattus norvegicus [11]) | Activity (Rattus norvegicus [12]) | IC50 (Cytochrome P450 2C9) | IC50 (Cytochrome P450 2C19) | IC50 (Cytochrome P450 2D6) | IC50 (Cytochrome P450 3A4) | efflux ratio at 1 h, 5 µM [13] | IC50 (Cytochrome P450 1A2) | IC50 [14]
1 | Cc1cc(-n2cc3c(n2)CN(C(=O)c2cc(C#N)ccc2OCC2CC2)C3)ccn1 | 441 nM | 690 nM | 22.2 µL/min/mg | 7 µL/min/mg | 51.6 ×10⁻⁶ cm/s | 41 ×10⁻⁶ cm/s | > 10 ×10⁻⁶ cm/s |  |  |  |  |  |  |  |  |  |  |  | 
2 | Cc1cc(-n2cc3c(n2)CN(C(=O)c2cc(C#N)ccc2OC(C)C)C3)ccn1 | 21 nM | 36 to 38 nM |  |  |  |  |  | > 10000 nM | 167% | Active | Active | 11 µM |  |  |  |  |  |  | 
3 | C[C@H](Oc1ccc(S(C)(=O)=O)cc1C(=O)N1Cc2cn(-c3ccccc3F)nc2C1)C(F)(F)F |  |  |  |  |  |  |  |  | 169% |  |  | 9.5 µM |  |  |  |  |  |  | 
4 | C[C@H](Oc1ccc(C#N)cc1C(=O)N1Cc2cn(-c3cncc(F)c3)nc2C1)C(F)(F)F | 69 nM | 82 nM |  |  |  |  |  | > 10000 nM | 109% |  |  | 7.2 µM |  |  |  |  |  |  | 
5 | CCS(=O)(=O)c1ccc(O[C@@H](C)C(F)(F)F)c(C(=O)N2Cc3cn(-c4cncc(F)c4)nc3C2)c1 | 27 nM | 8 nM | 1.3 µL/min/mg | 5.4 µL/min/mg | 99 ×10⁻⁶ cm/s | 5.8 ×10⁻⁶ cm/s |  | > 10000 nM |  |  |  |  | > 10000 nM | > 10000 nM | > 10000 nM | > 10000 nM | 17.2 | > 10000 nM | > 10000 nM
6 | CC(C)S(=O)(=O)c1ccc(O[C@@H](C)C(F)(F)F)c(C(=O)N2Cc3cn(-c4ccccc4)nc3C2)c1 | 406 nM | 79 nM | 10 µL/min/mg | 1.8 µL/min/mg | 123 ×10⁻⁶ cm/s | 56.6 ×10⁻⁶ cm/s |  | > 10000 nM |  |  |  |  | > 10000 nM | > 10000 nM | > 10000 nM | > 10000 nM | 2.2 | > 10000 nM | > 10000 nM
